Assay results: ChEMBL document CHEMBL3734706, “Syntheses and biological evaluation of C-3'-N-acyl modified taxane analogues from 1-deoxybaccatin-VI” (Eur J Med Chem, 2015)

Columns and labels:
[1] = Cytotoxicity against human PC3 cells assessed as inhibition of cell survival upto 100 uM incubated for 72 hrs by MTT assay relative to control; type: functional, PC-3
Outline: (§1)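 Exponentially growing human tumour cells exposed 72 h to compounds formulated in DMSO; survival read by MTT; dose–response curves over 0.001–100 μM; IC50 taken from curves.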

[2] = Cytotoxicity against human PC3 cells incubated for 72 hrs by MTT assay; type: functional, cell-based; conditions: PC-3, 72 h; outline: as §1
HepG2 = test: Cytotoxicity against human HepG2 cells incubated for 48 hrs by CCK-8 assay; type: functional, cell-based; conditions: HepG2, 48 h
Outline: (§2)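 Growing human tumour cells exposed to compounds for 48 h; viability read by CCK-8; IC50 determined.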

[3] = Cytotoxicity against human H460 cells incubated for 48 hrs by CCK-8 assay; type: functional, cell-based; conditions: NCI-H460, 48 h; outline: as §2
MDA-MB-231 [4] = test: Cytotoxicity against human MDA-MB-231 cells incubated for 72 hrs by MTT assay; type: functional, cell-based; conditions: MDA-MB-231, 72 h; outline: as §1
MDA-MB-231 [5] = test: Cytotoxicity against human MDA-MB-231 cells assessed as inhibition of cell survival upto 100 uM incubated for 72 hrs by MTT assay relative to control; type: functional; outline: as §1
[6] = Cytotoxicity against human HCT116 cells assessed as decrease in cell protein incubated for 48 hrs; type: functional, cell-based; conditions: HCT-116, 48 h
A549 = test: Cytotoxicity against human A549 cells; type: functional, cell-based

Row | Structure (SMILES) | inhibition (INH) [1] | IC50 [2] | IC50 (HepG2) | IC50 [3] | IC50 (MDA-MB-231 [4]) | inhibition (INH) (MDA-MB-231 [5]) | IC50 [6] | IC50 (A549)
1 | COc1ccc(C(=O)N[C@@H](c2ccccc2)[C@@H](O)C(=O)O[C@H]2CC3[C@@H](OC(=O)c4ccccc4)[C@@H]4[C@]5(OC(C)=O)CO[C@@H]5C[C@H](O)[C@@]4(C)[C@@H](O)[C@H](O)C(=C2C)C3(C)C)cc1 (stereo not given in full) | 90% | 10 nM | 567 nM | 199 nM | < 1 nM | 90% | – | –
2 | CC(=O)O[C@H]1C(=O)[C@@]2(C)[C@H]([C@H](OC(=O)c3ccccc3)[C@]3(O)C[C@H](OC(=O)[C@H](O)[C@@H](NC(=O)c4ccccc4)c4ccccc4)C(C)=C1C3(C)C)[C@]1(OC(C)=O)CO[C@@H]1C[C@@H]2O [PACLITAXEL] | 40% | < 1 nM | 1220 nM | 4290 nM | < 1 nM | 40% | 2.8 nM | –
3 | CCCCCC(=O)N[C@@H](c1ccccc1)[C@@H](O)C(=O)O[C@H]1CC2[C@@H](OC(=O)c3ccccc3)[C@@H]3[C@]4(OC(C)=O)CO[C@@H]4C[C@H](OC(C)=O)[C@@]3(C)C(=O)[C@H](OC(C)=O)C(=C1C)C2(C)C (stereo not given in full) | – | 330 nM | – | – | 270 nM | – | – | –
4 | CC(=O)O[C@@]12CO[C@@H]1C[C@H](O)[C@]1(C)[C@@H]2[C@H](OC(=O)c2ccccc2)C2C[C@H](OC(=O)[C@H](O)[C@@H](NC(=O)c3ccco3)c3ccccc3)C(C)=C([C@@H](O)[C@@H]1O)C2(C)C (stereo not given in full) | 90% | 4 nM | 2020 nM | 289 nM | < 1 nM | 90% | – | –
5 | CC(=O)O[C@@]12CO[C@@H]1C[C@H](O)[C@]1(C)[C@@H]2[C@H](OC(=O)c2ccccc2)C2C[C@H](OC(=O)[C@H](O)[C@@H](NC(=O)c3ccc(F)cc3)c3ccccc3)C(C)=C([C@@H](O)[C@@H]1O)C2(C)C (stereo not given in full) | 90% | 20 nM | – | – | < 1 nM | 90% | – | –
6 | CCCCCC(=O)N[C@@H](c1ccccc1)[C@@H](O)C(=O)O[C@H]1CC2[C@@H](OC(=O)c3ccccc3)[C@@H]3[C@]4(OC(C)=O)CO[C@@H]4C[C@H](O)[C@@]3(C)[C@H]3OC(C)(C)O[C@@H]3C(=C1C)C2(C)C (stereo not given in full) | – | 210 nM | – | – | 10 nM | – | – | –
7 | CC(=O)OC1[C@H](OC(C)=O)C2=C(C)[C@@H](OC(=O)[C@H](O)[C@@H](NC(=O)c3ccccc3)c3ccccc3)CC([C@@H](OC(=O)c3ccccc3)[C@@H]3[C@]4(OC(C)=O)CO[C@@H]4C[C@H](OC(C)=O)[C@@]13C)C2(C)C (stereo not given in full) | – | – | – | – | – | – | 31.5 nM | –
8 | CC(=O)O[C@@]12CO[C@@H]1C[C@H](O)[C@]1(C)[C@@H]2[C@H](OC(=O)c2ccccc2)C2C[C@H](OC(=O)[C@H](O)[C@@H](NC(=O)c3ccc(CCl)cc3)c3ccccc3)C(C)=C([C@@H](O)[C@@H]1O)C2(C)C (stereo not given in full) | 90% | 90 nM | – | – | 30 nM | 90% | – | –
9 | CC(=O)O[C@@]12CO[C@@H]1C[C@H](O)[C@]1(C)[C@@H]2[C@H](OC(=O)c2ccccc2)C2C[C@H](OC(=O)[C@H](O)[C@@H](NC(=O)c3cc4ccccc4o3)c3ccccc3)C(C)=C([C@@H](O)[C@@H]1O)C2(C)C (stereo not given in full) | 90% | 70 nM | – | – | 20 nM | 90% | – | –
10 | CC(=O)O[C@@]12CO[C@@H]1C[C@H](O)[C@]1(C)[C@@H]2[C@H](OC(=O)c2ccccc2)C2C[C@H](OC(=O)[C@H](O)[C@@H](NC(=O)c3cccs3)c3ccccc3)C(C)=C([C@@H](O)[C@@H]1O)C2(C)C (stereo not given in full) | 90% | 1630 nM | – | – | 1260 nM | 90% | – | –
11 | CC(=O)O[C@H]1C(=O)[C@]2(C)[C@@H](OC(C)=O)C[C@H]3OC[C@@]3(OC(C)=O)[C@H]2[C@H](OC(=O)c2ccccc2)C2C[C@H](OC(=O)[C@H](O)[C@@H](NC(=O)c3ccccc3)c3ccccc3)C(C)=C1C2(C)C (stereo not given in full) | – | – | – | – | – | – | – | 62 nM
12 | CCCCCC(=O)N[C@@H](c1ccccc1)[C@@H](O)C(=O)O[C@H]1CC2[C@@H](OC(=O)c3ccccc3)[C@@H]3[C@]4(OC(C)=O)CO[C@@H]4C[C@H](O)[C@@]3(C)[C@@H](O)[C@H](O)C(=C1C)C2(C)C (stereo not given in full) | 40% | 10 nM | – | – | < 1 nM | 40% | – | –
